The subject of one assay is Trichophyton rubrum. Nature of the assay: Antifungal activity against Trichophyton rubrum 252 CSTM assessed as growth inhibition by agar dilution method. The format is functional. On the technique in general: In agar dilution, organisms are placed on agar that contains the substance at set levels.
The next assay relates to Pseudomonas aeruginosa. The assay can be described thus: Antibacterial activity against Pseudomonas aeruginosa ATCC 10145 assessed as growth inhibition after 24 hrs by dilution tube method. The format is functional. The following applies: ATCC 10145, 24 h. In short, it runs like this: (§1)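 Broth tube dilution in Tryptone Soya Broth, duplicate tubes at each concentration. MIC (μg/ml) was the highest dilution preventing visible growth. Nitrofurantoin run under the same conditions.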

A further assay relates to Staphylococcus aureus. Nature of the assay: Antibacterial activity against Staphylococcus aureus ATCC 6538 assessed as growth inhibition after 24 hrs by dilution tube method. The class given is functional. To be noted: ATCC 6538, 24 h. In short, it runs like this: as §1
In assay [1] the test system is Trichophyton mentagrophytes. The assay can be described thus: Antifungal activity against Trichophyton mentagrophytes A-280 USPHS assessed as growth inhibition by agar dilution method. The format is functional.
For a further assay, the system named is Nannizzia gypsea. The assay can be described thus: Antifungal activity against Microsporum gypseum 153 CSTM assessed as growth inhibition by agar dilution method. The class given is functional.
In the next assay the test system is Escherichia coli. The assay can be described thus: Antibacterial activity against Escherichia coli 114 assessed as growth inhibition after 24 hrs by dilution tube method. To be noted: Escherichia coli, 114, 24 h. The class given is functional. Summed up: as §1
Assay [2] relates to Agrobacterium tumefaciens. The assay can be described thus: Antibacterial activity against Agrobacterium tumefaciens NRRL B-36 assessed as growth inhibition after 24 hrs by dilution tube method. The class given is functional. The following applies: NRRL B-36, 24 h. Summed up: as §1
In the next assay the test system is Histoplasma capsulatum. Nature of the assay: Antifungal activity against Histoplasma capsulatum RNSH Hi-70 1/2 assessed as growth inhibition by agar dilution method. The class given is functional.
For another assay, the system named is Cryptococcus neoformans. Nature of the assay: Antifungal activity against Cryptococcus neoformans 103 assessed as growth inhibition by agar dilution method. The format is functional.
Assay [3] concerns Mycobacterium tuberculosis. The assay can be described thus: Antibacterial activity against Mycobacterium tuberculosis H37Rv assessed as growth inhibition by serial dilution method. The class given is functional. In short, it runs like this:
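M. tuberculosis H37Rv maintained on Lowenstein–Jensen medium; tested in Youman's medium by serial dilution.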

A further assay concerns Enterococcus faecalis. Nature of the assay: Antibacterial activity against Streptococcus faecalis ATCC 10541 assessed as growth inhibition after 24 hrs by dilution tube method. The class given is functional. The following applies: ATCC 10541, 24 h. In short, it runs like this: as §1
The next assay deals with Salmonella typhi. The assay can be described thus: Antibacterial activity against Salmonella typhi 115 assessed as growth inhibition after 24 hrs by dilution tube method. The format is functional, Salmonella enterica subsp. enterica serovar Typhi. The following applies: Salmonella enterica, 115, 24 h. In short, it runs like this:
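Dilution tube method in Tryptone Soya Broth; MIC (μg/ml) taken as highest dilution preventing visible growth; duplicates at every concentration; nitrofurantoin reference run under same conditions.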

The test system of the next assay is Candida albicans. The assay can be described thus: Antifungal activity against Candida albicans SKF 2270 assessed as growth inhibition by agar dilution method. The class given is functional.
The test system of a further assay is Microsporum canis. The assay can be described thus: Antifungal activity against Microsporum canis VM-200 USPHS assessed as growth inhibition by agar dilution method. The format is functional.
The subject of a further assay is Klebsiella pneumoniae. The assay can be described thus: Antibacterial activity against Klebsiella pneumoniae ATCC 10031 assessed as growth inhibition after 24 hrs by dilution tube method. The class given is functional. The following applies: ATCC 10031, 24 h. Summed up:
as §1

The MIC is the least concentration at which growth counts as inhibited.

As for `Cc1cc(OCCCCCCC[N+](C)(C)Cc2ccc(Br)o2)c(C(C)C)cc1Cl.[Br-]`, the MIC in the assay with Trichophyton rubrum was above 200 mg/L; with Pseudomonas aeruginosa it was 3 mg/L; in the assay on Staphylococcus aureus it was 10 mg/L; in assay [1] it was above 200 mg/L; with Nannizzia gypsea it was above 200 mg/L; with Escherichia coli it was above 200 mg/L. Besides, the MIC in assay [2] is 7.5 mg/L; in the assay on Histoplasma capsulatum, above 200 mg/L; with Cryptococcus neoformans, 25 mg/L; in assay [3] it was 7.5 mg/L; with Enterococcus faecalis it was 7.5 mg/L; in the assay on Salmonella typhi, above 200 mg/L. Further, the MIC is 50 mg/L with Candida albicans, above 200 mg/L with Microsporum canis and 7.5 mg/L in the assay on Klebsiella pneumoniae.
On to `C[N+](C)(CCCCCCCCOc1c(Br)cc(Br)cc1Br)Cc1ccc(Br)o1.[Br-]`, for which the MIC in the assay with Trichophyton rubrum was above 200 mg/L; with Pseudomonas aeruginosa, 2 mg/L; in the assay with Staphylococcus aureus, 3 mg/L; in assay [1] it was above 200 mg/L; with Nannizzia gypsea it was above 200 mg/L; in the assay with Escherichia coli, above 200 mg/L. Besides, the MIC in assay [2] was 7.5 mg/L; in the assay with Histoplasma capsulatum, above 200 mg/L; in the assay with Cryptococcus neoformans, 4 mg/L; in assay [3], 50 mg/L; in the assay with Enterococcus faecalis, 4 mg/L; with Salmonella typhi it was above 200 mg/L. Moreover, the figures for the MIC in the assay on Candida albicans, with Microsporum canis and in the assay on Klebsiella pneumoniae were above 200 mg/L, above 200 mg/L and 4 mg/L, respectively.
Turning to `Cc1ccc(C[N+](C)(C)CCCCCOc2c(Br)cc(Br)cc2Br)o1.[Br-]`, the MIC in the assay on Trichophyton rubrum is above 200 mg/L; with Pseudomonas aeruginosa it was 5 mg/L; with Staphylococcus aureus, 7.5 mg/L; in assay [1], above 200 mg/L; in the assay on Nannizzia gypsea, above 200 mg/L; in the assay with Escherichia coli it was above 200 mg/L. Further, the MIC came out at 25 mg/L in assay [2]; 100 mg/L in the assay with Histoplasma capsulatum; 25 mg/L with Cryptococcus neoformans; 5 mg/L in assay [3]; 25 mg/L in the assay on Enterococcus faecalis; 100 mg/L in the assay with Salmonella typhi. Also, the figures for the MIC in the assay with Candida albicans, with Microsporum canis and in the assay on Klebsiella pneumoniae were above 200 mg/L, above 200 mg/L and 5 mg/L, respectively.
As for `Cc1ccc(C[N+](C)(C)CCCCCCOc2c(Br)cc(Br)cc2Br)o1.[Br-]`, the MIC with Trichophyton rubrum is above 200 mg/L; in the assay on Pseudomonas aeruginosa, 2.5 mg/L; in the assay on Staphylococcus aureus, 5 mg/L; in [1], above 200 mg/L; in the assay with Nannizzia gypsea, above 200 mg/L; in the assay on Escherichia coli, above 200 mg/L. Moreover, the MIC was 25 mg/L in assay [2]; 75 mg/L in the assay on Histoplasma capsulatum; 10 mg/L with Cryptococcus neoformans; 10 mg/L in assay [3]; 7.5 mg/L in the assay on Enterococcus faecalis; 75 mg/L in the assay on Salmonella typhi. Further, the MIC in the assay on Candida albicans is above 200 mg/L; in the assay with Microsporum canis, above 200 mg/L; in the assay on Klebsiella pneumoniae, 5 mg/L.
Turning to `C[N+](C)(CCOc1ccc(Cl)cc1Cl)Cc1ccc(Br)o1.[Br-]`, the MIC was above 200 mg/L with Trichophyton rubrum; 50 mg/L in the assay on Pseudomonas aeruginosa; 100 mg/L in the assay on Staphylococcus aureus; above 200 mg/L in assay [1]; above 200 mg/L with Nannizzia gypsea; above 200 mg/L in the assay on Escherichia coli. Also, the MIC (in [2]; in the assay with Histoplasma capsulatum; in the assay on Cryptococcus neoformans; in assay [3]; with Enterococcus faecalis; in the assay on Salmonella typhi) was above 200 mg/L in each case. Moreover, the MIC is above 200 mg/L in the assay with Candida albicans, above 200 mg/L in the assay on Microsporum canis and 100 mg/L in the assay on Klebsiella pneumoniae.
Turning to `Cc1cc(OCC[N+](C)(C)Cc2ccc(Br)o2)c(C(C)C)cc1Cl.[Br-]`, the MIC with Trichophyton rubrum was above 200 mg/L; with Pseudomonas aeruginosa, 5 mg/L; in the assay with Staphylococcus aureus it was 9 mg/L; in [1] it was 100 mg/L; in the assay with Nannizzia gypsea, above 200 mg/L; with Escherichia coli, above 200 mg/L. Further, the MIC in assay [2] was found to be 25 mg/L; in the assay on Histoplasma capsulatum it was 50 mg/L; in the assay with Cryptococcus neoformans, 50 mg/L; in [3], 10 mg/L; in the assay with Enterococcus faecalis, 25 mg/L; in the assay with Salmonella typhi, 100 mg/L. The MIC with Candida albicans is above 200 mg/L; with Microsporum canis it was 100 mg/L; in the assay with Klebsiella pneumoniae it was 25 mg/L.
As for `Cc1cc(OCCCCCCCC[N+](C)(C)Cc2ccc([N+](=O)[O-])o2)c(C(C)C)cc1Cl.[Br-]`, the MIC in the assay on Trichophyton rubrum was above 200 mg/L; in the assay on Pseudomonas aeruginosa it was 1 mg/L; in the assay on Staphylococcus aureus, 2 mg/L; in assay [1], above 200 mg/L; in the assay on Nannizzia gypsea it was above 200 mg/L; in the assay with Escherichia coli it was above 200 mg/L. Further, the MIC in assay [2] was 4 mg/L; in the assay with Histoplasma capsulatum, above 200 mg/L; in the assay with Cryptococcus neoformans, 4 mg/L; in [3], 7.5 mg/L; with Enterococcus faecalis, 3 mg/L; with Salmonella typhi it was above 200 mg/L. The MIC was above 200 mg/L with Candida albicans, above 200 mg/L in the assay on Microsporum canis and 2 mg/L in the assay on Klebsiella pneumoniae.
`Cc1cc(OCCCCCCC[N+](C)(C)Cc2ccc([N+](=O)[O-])o2)c(C(C)C)cc1Cl.[Br-]`: the MIC was above 200 mg/L with Trichophyton rubrum; 2 mg/L in the assay with Pseudomonas aeruginosa; 4 mg/L in the assay with Staphylococcus aureus; above 200 mg/L in assay [1]; above 200 mg/L with Nannizzia gypsea; above 200 mg/L in the assay with Escherichia coli. Besides, the minimal inhibitory concentration (MIC) in assay [2] was 7.5 mg/L; in the assay on Histoplasma capsulatum, above 200 mg/L; with Cryptococcus neoformans it was 4 mg/L; in assay [3] it was 5 mg/L; in the assay with Enterococcus faecalis, 3 mg/L; in the assay with Salmonella typhi, above 200 mg/L. Moreover, the MIC was above 200 mg/L with Candida albicans, above 200 mg/L with Microsporum canis and 3 mg/L in the assay with Klebsiella pneumoniae.
`Cc1ccc(C[N+](C)(C)CCCCOc2cc(C)c(Cl)cc2C(C)C)o1.[Br-]`: the MIC with Trichophyton rubrum is above 200 mg/L; in the assay with Pseudomonas aeruginosa it was 5 mg/L; with Staphylococcus aureus, 25 mg/L; in assay [1], 50 mg/L; in the assay with Nannizzia gypsea, above 200 mg/L; in the assay on Escherichia coli, above 200 mg/L. The MIC was found to be 50 mg/L in assay [2]; 100 mg/L in the assay on Histoplasma capsulatum; 25 mg/L with Cryptococcus neoformans; 10 mg/L in [3]; 25 mg/L in the assay with Enterococcus faecalis; 100 mg/L with Salmonella typhi. Also, the MIC was 50 mg/L in the assay on Candida albicans, 25 mg/L in the assay on Microsporum canis and 5 mg/L in the assay on Klebsiella pneumoniae.
As to `C[N+](C)(CCCCCCCCCCOc1c(Br)cc(Br)cc1Br)Cc1ccc(Br)o1.[Br-]`, the MIC in the assay with Trichophyton rubrum was above 200 mg/L; in the assay with Pseudomonas aeruginosa, 2 mg/L; in the assay on Staphylococcus aureus, 10 mg/L; in assay [1], above 200 mg/L; in the assay on Nannizzia gypsea it was above 200 mg/L; in the assay on Escherichia coli it was above 200 mg/L. In addition, the MIC was 7.5 mg/L in assay [2]; above 200 mg/L in the assay with Histoplasma capsulatum; 4 mg/L with Cryptococcus neoformans; 50 mg/L in [3]; 4 mg/L in the assay with Enterococcus faecalis; above 200 mg/L in the assay with Salmonella typhi. For the same compound, the MIC in the assay on Candida albicans was above 200 mg/L; with Microsporum canis, above 200 mg/L; with Klebsiella pneumoniae, 3 mg/L.
As to `C[N+](C)(CCCCCCCOc1c(Br)cc(Br)cc1Br)Cc1ccc(Br)o1.[Br-]`, the MIC is above 200 mg/L in the assay on Trichophyton rubrum; 2 mg/L with Pseudomonas aeruginosa; 3 mg/L in the assay on Staphylococcus aureus; above 200 mg/L in [1]; above 200 mg/L in the assay on Nannizzia gypsea; above 200 mg/L in the assay with Escherichia coli. Besides, the MIC in assay [2] is 7.5 mg/L; in the assay with Histoplasma capsulatum, above 200 mg/L; in the assay with Cryptococcus neoformans it was 5 mg/L; in assay [3] it was 25 mg/L; with Enterococcus faecalis it was 4 mg/L; in the assay with Salmonella typhi it was above 200 mg/L. For the same compound, the MIC in the assay with Candida albicans is above 200 mg/L; in the assay on Microsporum canis it was above 200 mg/L; with Klebsiella pneumoniae, 2 mg/L.
